This excerpt belongs to a sample that is enriched for hits.
PolyA inhibitor = blocks polyadenylation in yeast reporter cells | S. cerevisiae SKY197-pL101 polyadenylation reporter, beta-gal luminescence; efflux-impaired pdr1/pdr3 knockout yeast; score 100 = 6 SD above DMSO | activity score, % at 12 µM | hit rate 0.02% among 300,000 | AID 1875;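 active = lowest replicate activity score at least 50, where 100 means six control SD above control mean; inconclusive = lowest score under 50 but half or more replicates reach 50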;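 note: yeast exposed to compound for 9 h at 30 °C; higher score means more reporter readthrough which indicates perturbed polyadenylation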
Lmaj promast = Leishmania major promastigote growth inhibition; Leishmania major promastigotes, resazurin fluorescence viability; inhibition, % at 10 µM; AID 1063; hit rate 9% among 200,000; in the data active = inhibition above about 50%;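 note: promastigotes grown with compound for 44 hours at 28 °C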
NALP1 yeast inh = inhibitors of NALP1 inflammasome in yeast. inhibition, % at 10 µM. hit rate 0.61% among 280,000. S. cerevisiae NALP1/ASC/caspase-1 growth, X-gal OD620, 72 h; in the data active = inhibition mostly above about 24%, no sharp cut-off; inactive = mostly below about 32%
T cruzi inh = T. cruzi replication inhibition | hit rate 1.4% among 300,000 | T. cruzi beta-gal in NIH3T3, luminescence, 90 h | inhibition, % (test concentration not listed);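 active = mean inhibition across valid replicates above about 55%, limit read from the data; inconclusive = mean below that limit but half or more replicates reach it; inactive = mean below it, under half of replicates reach it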;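 note: signal also drops with host cell toxicity which is not excluded here; 0% = plate median of DMSO wells and 100% = zero luminescence signal; higher percent means less beta-gal luminescence so fewer parasites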
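Material: NIH/3T3 host cells with β-galactosidase reporter T. cruzi; Input: 5,000 host fibroblasts per well; Medium: DMEM, 2% fetal bovine serum; Compound: 50 nL DMSO compound solution per well; Schedule: 3 h host attachment, then at least 90 h co-culture; Detection: luminescent β-galactosidase signal after 60 min lysis.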
Calb FLC = affects C. albicans growth with fluconazole | hit rate 0.57% among 300,000 | C. albicans CaCi-2 (fluconazole-resistant clinical isolate) + fluconazole, Alamar Blue growth, 48 h | growth inhibition, % (no concentration beside the values);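 active = growth inhibition above about 58% in most replicates, limit read from the data, passing the limit was not always enough; inconclusive = exactly half the replicates above a set limit; inactive = most replicates below a set limit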;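 note: all wells also contain fluconazole at 8 µg/ml as a sub-toxic cotreatment; 0% = median of DMSO wells and 100% = median of geldanamycin control wells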
NALP3 yeast inh = inhibitors of NALP3 inflammasome in yeast | Yeast reconstituted NLRP3/ASC/caspase-1, beta-gal luminescence, 24 h | inhibition, % at 10 µM | hit rate 0.39% among 330,000;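 active = inhibition of 50% or more; inactive = inhibition below 50%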;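 note: plate controls were induced DMSO wells for no effect and uninduced yeast grown without galactose for full effect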
An asterisk follows results filed as active; ? = inconclusive; . = no result shown.

SMILES	PolyA inhibitor	Lmaj promast	NALP1 yeast inh	T cruzi inh	Calb FLC	NALP3 yeast inh
CN1CCN(c2ncnc3c2cnn3C)CC1	8	.	-14	-21	-4	27
COC(=O)C(O)(c1ccc(N(C)C(=O)COc2ccccc2)cc1)C(F)(F)F (stereo unspecified)	-8	-5	21	-2	.	-4
CCc1ccc(CN2CCCC(C(=O)c3sccc3C)C2)o1 (stereo unspecified)	1	0	3	55*	-10	29
Cc1ccsc1C(=O)C1CCCN(Cc2cccn2-c2ccccn2)C1 (stereo unspecified)	-12	61*	4	8	12	9
O=C(c1ccc2c3c(cccc13)CC2)C1CCCN(Cc2ncc[nH]2)C1 (stereo unspecified)	3	48	-3	16	-32	8
Cc1ccsc1C(=O)C1CCCN(Cc2cnc(N3CCOCC3)s2)C1 (stereo unspecified)	-2	9	2	60*	-37	21
CCCCn1c(O)c(C(CC)=NCCN2CCOCC2)c(=O)[nH]c1=O	2	5	44*	-3	5	27
CC(=NCCCN1CCOCC1)c1c(O)n(Cc2ccccc2)c(=O)[nH]c1=O	-7	90*	3	-1	2	12
Cc1cccc(OCC(=O)N2CCN(Cc3ccncc3)CC2)c1	12	0	-15	-4	-3	11
O=c1[nH]c(=O)n(-c2cccc3ccccc23)c(O)c1C=NCCCn1ccnc1	27	-6	10	0	-7	15
COC(=O)C1=C(c2ccc(F)cc2OCc2ccccc2)C[C@@H]2CC[C@H]1N2C(=O)N1CCC(O)CC1	.	.	.	.	.	-8
COc1cc(OC)c(OC)cc1CNCCc1ccc(F)cc1	1	.	13	63*	-1	13
CCn1c(=O)n(CC(=O)N2CCC3(CC2)OCCO3)c(=O)c2ccccc21	2	0	5	-15	-5	33
Cc1ccsc1C(=O)C1CCCN(Cc2sc(N(C)C)nc2Cl)C1 (stereo unspecified)	-8	-4	17	47	-28	10
O=C(CSC1c2ccccc2-c2ccccc21)N/N=C/c1ccccc1O	-22	100*	0	60*	19	24
CCc1ccc(CN2CCN(Cc3ccc(SC)cc3)CC2)cc1	-37	89*	7	70*	-15	38
Cc1cc(C)nc(/N=C(\N)c2c(O)[nH]c(=O)[nH]c2=O)n1	-4	3	33	-3	0	12
CCCCCc1nc2c(c(=O)c3ccccc3n2C)c(=O)n1C1CCCCCC1	11	99*	28	51	37	36
CCOP(=S)(OCC)Oc1nc(Cl)c(Cl)cc1Cl	.	.	.	.	.	6
CSc1ccc(CN2CCN(C(=O)COc3ccc(C)cc3)CC2)cc1	3	87*	-2	34	-25	22
COC(=O)C1=C(c2ccc(OC)c(OC)c2)C[C@@H]2CC[C@H]1N2C(=O)NCCNC(C)=O	.	.	.	.	.	5
CO[C@H]1[C@@H](OC)CC(OC2OC(CO)C(O)C(O)C2O)/C(=C\C#N)[C@@H]1O (stereo partly specified)	20	14	8	-6	-2	24
Cc1ccccc1-n1c(O)c(C=Nc2ccc(N(C)C)cc2)c(=O)[nH]c1=O	-12	58*	6	38	43	10
CCC(=NCCCN1CCOCC1)c1c(O)n(Cc2ccccc2)c(=O)[nH]c1=O	-2	2	35	2	6	-4
O=C(c1ccc2c3c(cccc13)CC2)C1CCCN(CC2CC2)C1 (stereo unspecified)	6	99*	2	27	9	29
SMILES	PolyA inhibitor	Lmaj promast	NALP1 yeast inh	T cruzi inh	Calb FLC	NALP3 yeast inh
c1ccc(CN2CCc3nc4ccccc4cc3C2)cc1	-6	.	15	1	76*	20
Cn1c(NN=O)nc2ccccc21	-7	97*	4	55*	82	24
CCOC(=O)C(O)(c1ccc(NC(=O)NC)cc1)C(F)(F)F (stereo unspecified)	-13	.	-14	-6	-5	13
Cc1cc(C=C2C(=O)NC(=S)NC2=O)c(C)n1-c1ccc2c(c1)OCO2	-14	86*	1	-1	10	-9
Cn1c(O)c(C=Nc2ccccc2Sc2ccccc2)c(=O)n(C)c1=O	-3	-2	26	-9	-11	-13
COc1cccc(CN2CCCCC2c2cccnc2)c1 (stereo unspecified)	4	72*	34	34	-11	6
Cc1nc2ccccc2c(=O)n1-c1ccc(Cl)cc1[N+](=O)[O-]	6	-2	19	6	3	18
CC(C)(C)P(=O)(c1ccncc1)N1CCCC1 (stereo unspecified)	11	-7	-1	-1	-7	9
CN1CCN(CC(=O)Nc2ccc([N+](=O)[O-])cc2C(=O)c2ccccc2)CC1	2	0	9	27	-12	-10
Cc1ccsc1C(=O)C1CCCN(Cc2cnc(N(C)C)s2)C1 (stereo unspecified)	8	-3	19	59*	-5	7
CN1C2CCC1/C(=C/c1ccccn1)C(=O)/C2=C\c1ccccn1	.	100*	101*	.	.	.
Cc1cc(Cl)ccc1C(=O)C1CCCN(C2CCSCC2)C1 (stereo unspecified)	0	85*	12	42	-47	22
CN1CCN(c2ccc(C(N)=O)cc2[N+](=O)[O-])CC1	9	-2	32	8	-10	14
COc1ccc(CNCCc2ccc(Cl)cc2)c(OC)c1OC	27	.	18	64*	-2	13
COc1ccc(C)cc1NC(=O)c1c(C)nn(Cc2ccccc2)c1Cl	-32	-7	22	9	6	16
N#CC(C#N)=Cc1ccc(O)c(O)c1	.	.	.	.	.	4
CN(C)C1(CNC(=O)c2ccc(Cl)c(S(=O)(=O)NCc3ccco3)c2)CCCCC1	10	1	-11	3	8	0
CCOC(=O)N(CC)c1ccc(C(O)(C(=O)OC)C(F)(F)F)cc1 (stereo unspecified)	12	91*	24	-12	-5	7
CC1CCC(NCCc2ccc3c(c2)OCO3)CC1 (stereo unspecified)	-5	93*	-11	31	-2	23
Cc1ccc(-c2cc(-c3ccc(C)cc3)[n+](-c3ccc(C(=O)[O-])cc3)c(-c3ccc(C)cc3)c2)cc1	-2	.	.	41	38	12

Source: PubChem (several laboratories)
